Reference: ChEMBL document CHEMBL2380298, “Synthesis and antimicrobial activity of novel amphiphilic aromatic amino alcohols” (2013)
Values after ≈ are worked out from the molar mass of the structure shown.

How the values were obtained:
Format in all cases: functional
Staphylococcus aureus [1] = assay: Antimicrobial activity against methicillin-resistant Staphylococcus aureus clinical isolate 178 by broth dilution method
Staphylococcus aureus [2] = assay: Antimicrobial activity against methicillin-resistant Staphylococcus aureus clinical isolate 257 by broth dilution method
Staphylococcus aureus [3] = assay: Antimicrobial activity against methicillin-resistant Staphylococcus aureus clinical isolate 227 by broth dilution method
Staphylococcus aureus [4] = assay: Bactericidal activity against methicillin-resistant Staphylococcus aureus clinical isolate 237 after 24 hrs; conditions: isolate 237, 24 h
In short: (§1)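 Bactericidal concentration: 0.1 ml from wells at the MIC dilution and the dilutions on either side was streaked onto tryptic soy agar and incubated 24 h. It was taken as the lowest drug concentration giving no growth (100% killing).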

Nakaseomyces glabratus = assay: Antimicrobial activity against Candida glabrata ATCC 18804 by broth dilution method
Candida albicans = assay: Antimicrobial activity against Candida albicans ATCC 22019 by broth dilution method
Staphylococcus aureus [5] = assay: Antimicrobial activity against methicillin-resistant Staphylococcus aureus clinical isolate 176 by broth dilution method
Staphylococcus aureus [6] = assay: Antimicrobial activity against methicillin-resistant Staphylococcus aureus clinical isolate 215 by broth dilution method
Staphylococcus aureus [7] = assay: Antimicrobial activity against methicillin-resistant Staphylococcus aureus clinical isolate 238 by broth dilution method
Staphylococcus aureus [8] = assay: Bactericidal activity against methicillin-resistant Staphylococcus aureus clinical isolate 176 after 24 hrs; conditions: isolate 176, 24 h; in short: as §1
Staphylococcus aureus [9] = assay: Antimicrobial activity against methicillin-resistant Staphylococcus aureus clinical isolate 264 by broth dilution method
Staphylococcus aureus [10] = assay: Bactericidal activity against methicillin-resistant Staphylococcus aureus clinical isolate 257 after 24 hrs; conditions: isolate 257, 24 h; in short: as §1
Staphylococcus aureus [11] = assay: Antimicrobial activity against methicillin-resistant Staphylococcus aureus clinical isolate 218 by broth dilution method
Staphylococcus aureus [12] = assay: Antimicrobial activity against methicillin-resistant Staphylococcus aureus clinical isolate 207 by broth dilution method
Staphylococcus aureus [13] = assay: Antimicrobial activity against methicillin-resistant Staphylococcus aureus clinical isolate 225 by broth dilution method
Staphylococcus aureus [14] = assay: Bactericidal activity against methicillin-resistant Staphylococcus aureus clinical isolate 260 after 24 hrs; conditions: isolate 260, 24 h; in short: as §1
Staphylococcus aureus [15] = assay: Antimicrobial activity against methicillin-resistant Staphylococcus aureus clinical isolate by broth dilution method
Staphylococcus aureus [16] = assay: Bactericidal activity against methicillin-resistant Staphylococcus aureus clinical isolate 212 after 24 hrs; conditions: isolate 212, 24 h; in short: as §1
Staphylococcus aureus [17] = assay: Antimicrobial activity against methicillin-resistant Staphylococcus aureus clinical isolate 237 by broth dilution method
Candida parapsilosis = assay: Antimicrobial activity against Candida parapsilosis ATCC 90030 by broth dilution method; conditions: Lodderomyces parapsilosis
Staphylococcus aureus [18] = assay: Bactericidal activity against Staphylococcus aureus ATCC 29213 after 24 hrs; conditions: ATCC 29213, 24 h; in short: as §1
Escherichia coli = assay: Antimicrobial activity against Escherichia coli ATCC 11229 by broth dilution method; conditions: Escherichia coli, ATCC 11229
Staphylococcus aureus [19] = assay: Antimicrobial activity against methicillin-resistant Staphylococcus aureus clinical isolate 260 by broth dilution method
Staphylococcus aureus [20] = assay: Bactericidal activity against methicillin-resistant Staphylococcus aureus clinical isolate 231 after 24 hrs; conditions: isolate 231, 24 h; in short: as §1
Staphylococcus aureus [21] = assay: Antimicrobial activity against methicillin-resistant Staphylococcus aureus clinical isolate 259 by broth dilution method
Staphylococcus aureus [22] = assay: Antimicrobial activity against Staphylococcus aureus ATCC 29213 by broth dilution method; conditions: Staphylococcus aureus, ATCC 29213
Staphylococcus aureus [23] = assay: Antimicrobial activity against methicillin-resistant Staphylococcus aureus clinical isolate 235 by broth dilution method
Staphylococcus aureus [24] = assay: Bactericidal activity against methicillin-resistant Staphylococcus aureus clinical isolate 264 after 24 hrs; conditions: isolate 264, 24 h; in short: as §1
Staphylococcus aureus [25] = assay: Antimicrobial activity against methicillin-resistant Staphylococcus aureus clinical isolate 232 by broth dilution method
Candida tropicalis = assay: Antimicrobial activity against Candida tropicalis ATCC 750 by broth dilution method
[26] = tested on: Staphylococcus epidermidis; assay: Antimicrobial activity against Staphylococcus epidermidis ATCC 12228 by broth dilution method; conditions: for MIC: Staphylococcus epidermidis, ATCC 12228
Staphylococcus aureus [27] = assay: Bactericidal activity against methicillin-resistant Staphylococcus aureus clinical isolate 236 after 24 hrs; conditions: isolate 236, 24 h; in short: as §1
Staphylococcus aureus [28] = assay: Antimicrobial activity against methicillin-resistant Staphylococcus aureus clinical isolate 195 by broth dilution method
[29] = tested on: Staphylococcus epidermidis; assay: Bactericidal activity against Staphylococcus epidermidis ATCC 12228 after 24 hrs; conditions: ATCC 12228, 24 h
In short: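 MBC: after MIC determination, 0.1 ml from the MIC well and from two dilutions either side streaked on tryptic soy agar, incubated 24 h; MBC taken as lowest concentration giving no growth (100% kill).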

Staphylococcus aureus [30] = assay: Antimicrobial activity against methicillin-resistant Staphylococcus aureus clinical isolate 255 by broth dilution method
Staphylococcus aureus [31] = assay: Antimicrobial activity against methicillin-resistant Staphylococcus aureus clinical isolate 205 by broth dilution method
Staphylococcus aureus [32] = assay: Antimicrobial activity against methicillin-resistant Staphylococcus aureus clinical isolate 236 by broth dilution method
Staphylococcus aureus [33] = assay: Antimicrobial activity against methicillin-resistant Staphylococcus aureus clinical isolate 212 by broth dilution method
Staphylococcus aureus [34] = assay: Bactericidal activity against methicillin-resistant Staphylococcus aureus clinical isolate 235 after 24 hrs; conditions: isolate 235, 24 h; in short: as §1
Staphylococcus aureus [35] = assay: Bactericidal activity against methicillin-resistant Staphylococcus aureus clinical isolate 259 after 24 hrs; conditions: isolate 259, 24 h; in short: as §1
Staphylococcus aureus [36] = assay: Bactericidal activity against methicillin-resistant Staphylococcus aureus clinical isolate 255 after 24 hrs; conditions: isolate 255, 24 h; in short: as §1
Staphylococcus aureus [37] = assay: Bactericidal activity against methicillin-resistant Staphylococcus aureus clinical isolate 238 after 24 hrs; conditions: isolate 238, 24 h; in short: as §1
Pseudomonas aeruginosa = assay: Antimicrobial activity against Pseudomonas aeruginosa ATCC 27853 by broth dilution method
Staphylococcus aureus [38] = assay: Antimicrobial activity against methicillin-resistant Staphylococcus aureus clinical isolate 231 by broth dilution method
Staphylococcus aureus [39] = assay: Bactericidal activity against methicillin-resistant Staphylococcus aureus clinical isolate 232 after 24 hrs; conditions: isolate 232, 24 h; in short: as §1
Staphylococcus aureus [40] = assay: Antimicrobial activity against methicillin-resistant Staphylococcus aureus clinical isolate assessed as susceptible isolates by broth dilution method
Staphylococcus aureus [41] = assay: Bactericidal activity against methicillin-resistant Staphylococcus aureus clinical isolate 225 after 24 hrs; conditions: isolate 225, 24 h; in short: as §1
Staphylococcus aureus [42] = assay: Antimicrobial activity against methicillin-resistant Staphylococcus aureus clinical isolate assessed as resistant isolates by broth dilution method
Staphylococcus aureus [43] = assay: Bactericidal activity against methicillin-resistant Staphylococcus aureus clinical isolate 218 after 24 hrs; conditions: isolate 218, 24 h; in short: as §1

Molecule CCCCCCCCCCCCOc1ccc(CNC(CO)(CO)CO)cc1.Cl has an MIC (Staphylococcus aureus [1]) of 8 µg/mL, an MIC (Staphylococcus aureus [2]) of 16 µg/mL and an MIC (Staphylococcus aureus [3]) of 4 µg/mL. The MBC (Staphylococcus aureus [4]) was 4 µg/mL, the MIC (Nakaseomyces glabratus) was 2 µg/mL and the MIC (Candida albicans) was 4 µg/mL. For the same molecule, the MIC (Staphylococcus aureus [5]) was 8 µg/mL, the MIC (Staphylococcus aureus [6]) was 8 µg/mL and the MIC (Staphylococcus aureus [7]) was 4 µg/mL. It also gave an MBC (Staphylococcus aureus [8]) of 128 µg/mL, an MIC (Staphylococcus aureus [9]) of 4 µg/mL and an MBC (Staphylococcus aureus [10]) of 16 µg/mL. For the same molecule, the MIC (Staphylococcus aureus [11]) was 4 µg/mL, the MIC (Staphylococcus aureus [12]) was 4 µg/mL and the MIC (Staphylococcus aureus [13]) was 8 µg/mL. For the same molecule, the MBC (Staphylococcus aureus [14]) was 4 µg/mL, the “-logMIC” value (Staphylococcus aureus [15]) was 4.842 and the MIC50 (Staphylococcus aureus [15]; Staphylococcus aureus) was 4 µg/mL. The MIC90 (Staphylococcus aureus [15]; Staphylococcus aureus) was 8 µg/mL, the MBC (Staphylococcus aureus [16]) was 128 µg/mL and the MIC (Staphylococcus aureus [17]) was 4 µg/mL. For the same molecule, the MIC (Candida parapsilosis) was 4 µg/mL, the MBC (Staphylococcus aureus [18]) was 8 µg/mL and the MIC (Escherichia coli) was greater than 256 µg/mL. For the same molecule, the MIC (Staphylococcus aureus [19]) was 4 µg/mL, the MBC (Staphylococcus aureus [20]) was 4 µg/mL and the MIC (Staphylococcus aureus [21]) was 4 µg/mL. The MIC (Staphylococcus aureus [22]) was 8 µg/mL, the MIC (Staphylococcus aureus [23]) was 4 µg/mL and the MBC (Staphylococcus aureus [24]) was 8 µg/mL. The MIC (Staphylococcus aureus [25]) was 8 µg/mL, the MIC (Candida tropicalis) was 8 µg/mL and the “-logMIC” value [26] was 4.73. It also gave an MIC [26] of 8 µg/mL, an MBC (Staphylococcus aureus [27]) of 8 µg/mL and an MIC (Staphylococcus aureus [28]) of 8 µg/mL. For the same molecule, the MBC [29] was 8 µg/mL, the MIC (Staphylococcus aureus [30]) was 4 µg/mL and the MIC (Staphylococcus aureus [31]) was 8 µg/mL. It also gave an MIC (Staphylococcus aureus [32]) of 4 µg/mL, an MIC (Staphylococcus aureus [33]) of 8 µg/mL and an MBC (Staphylococcus aureus [34]) of 32 µg/mL. For the same molecule, the MBC (Staphylococcus aureus [35]) was 16 µg/mL, the MBC (Staphylococcus aureus [36]) was 16 µg/mL and the MBC (Staphylococcus aureus [37]) was 4 µg/mL. The MIC (Pseudomonas aeruginosa) was greater than 256 µg/mL, the MIC (Staphylococcus aureus [38]) was 4 µg/mL and the MBC (Staphylococcus aureus [39]) was 16 µg/mL.

Molecule O=C(N[C@H](CO)[C@H](O)c1ccc([N+](=O)[O-])cc1)C(Cl)Cl [CHLORAMPHENICOL] has an MIC (Staphylococcus aureus [1]) of 4 µg/mL (≈ 12.4 µM), an MIC (Staphylococcus aureus [2]) of 8 µg/mL (≈ 24.8 µM) and an MIC (Staphylococcus aureus [3]) of 64 µg/mL (≈ 198 µM). The Activity (Staphylococcus aureus [40]) was 43.7%, the MBC (Staphylococcus aureus [4]) was 16 µg/mL (≈ 49.5 µM) and the MIC (Staphylococcus aureus [5]) was 64 µg/mL (≈ 198 µM). For the same molecule, the MIC (Staphylococcus aureus [6]) was 64 µg/mL (≈ 198 µM), the MIC (Staphylococcus aureus [7]) was 32 µg/mL (≈ 99 µM) and the MIC (Staphylococcus aureus [9]) was 8 µg/mL (≈ 24.8 µM). It also gave an MBC (Staphylococcus aureus [10]) of 8 µg/mL (≈ 24.8 µM), an MIC (Staphylococcus aureus [11]) of 64 µg/mL (≈ 198 µM) and an MBC (Staphylococcus aureus [41]) of 512 µg/mL (≈ 1580 µM). The MIC (Staphylococcus aureus [12]) was 4 µg/mL (≈ 12.4 µM), the MIC (Staphylococcus aureus [13]) was 8 µg/mL (≈ 24.8 µM) and the MBC (Staphylococcus aureus [14]) was 32 µg/mL (≈ 99 µM). For the same molecule, the MIC90 (Staphylococcus aureus [15]; Staphylococcus aureus) was 32 µg/mL (≈ 99 µM), the Activity (Staphylococcus aureus [42]) was 56.3% and the MBC (Staphylococcus aureus [16]) was 128 µg/mL (≈ 396 µM). For the same molecule, the MIC (Staphylococcus aureus [17]) was 32 µg/mL (≈ 99 µM), the MBC (Staphylococcus aureus [43]) was 128 µg/mL (≈ 396 µM) and the MIC (Staphylococcus aureus [19]) was 4 µg/mL (≈ 12.4 µM). The MBC (Staphylococcus aureus [20]) was 16 µg/mL (≈ 49.5 µM), the MIC (Staphylococcus aureus [21]) was 128 µg/mL (≈ 396 µM) and the MIC (Staphylococcus aureus [23]) was 64 µg/mL (≈ 198 µM). The MBC (Staphylococcus aureus [24]) was 64 µg/mL (≈ 198 µM), the MIC (Staphylococcus aureus [25]) was 64 µg/mL (≈ 198 µM) and the MIC [26] was 32 µg/mL (≈ 99 µM). The MBC (Staphylococcus aureus [27]) was 32 µg/mL (≈ 99 µM), the MIC (Staphylococcus aureus [28]) was 4 µg/mL (≈ 12.4 µM) and the MBC [29] was 128 µg/mL (≈ 396 µM). It also gave an MIC (Staphylococcus aureus [30]) of 4 µg/mL (≈ 12.4 µM), an MIC (Staphylococcus aureus [31]) of 8 µg/mL (≈ 24.8 µM) and an MIC (Staphylococcus aureus [32]) of 64 µg/mL (≈ 198 µM). The MIC (Staphylococcus aureus [33]) was 8 µg/mL (≈ 24.8 µM), the MBC (Staphylococcus aureus [34]) was 32 µg/mL (≈ 99 µM) and the MBC (Staphylococcus aureus [35]) was 8 µg/mL (≈ 24.8 µM). For the same molecule, the MBC (Staphylococcus aureus [36]) was 8 µg/mL (≈ 24.8 µM), the MBC (Staphylococcus aureus [37]) was 16 µg/mL (≈ 49.5 µM) and the MIC (Pseudomonas aeruginosa) was 32 µg/mL (≈ 99 µM). For the same molecule, the MIC (Staphylococcus aureus [38]) was 64 µg/mL (≈ 198 µM) and the MBC (Staphylococcus aureus [39]) was 16 µg/mL (≈ 49.5 µM).
